{"source": "ChEMBL document CHEMBL1909566", "about": "“Diverse metabolic profiles of a Streptomyces strain isolated from a hyper-arid environment” (2011)", "type_in_all_cases": "functional", "key": {"Listeria monocytogenes": {"tested_on": "Listeria monocytogenes", "assay": "Antibacterial activity against Listeria monocytogenes ATCC 19115 after 18 hrs by […]", "details": "ATCC 19115, 18 h", "outline": "(§1)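 Compounds were first screened by agar diffusion, with filter-paper disks of ampicillin (10 μg), oxolinic acid (2 μg) or oxytetracycline (30 μg) as positive controls. For MICs, strains were grown in Müller-Hinton broth to early stationary phase and diluted to OD600 = 0.005. Compound dilutions were added in DMSO (final 10%). Growth was read at OD620 after 18 h at 37 C, in duplicate with two independent cultures.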"}, "Escherichia coli": {"tested_on": "Escherichia coli", "assay": "Antibacterial activity against Escherichia coli ATCC 25922 after 18 hrs by […]", "details": "ATCC 25922, 18 h", "outline": "as §1"}, "Bacillus subtilis": {"tested_on": "Bacillus subtilis", "assay": "Antibacterial activity against Bacillus subtilis NCTC 2116 after 18 hrs by […]", "details": "NCTC 2116, 18 h", "outline": "as §1"}, "Vibrio parahaemolyticus": {"tested_on": "Vibrio parahaemolyticus", "assay": "Antibacterial activity against Vibrio parahaemolyticus NCTC 10441 after 18 hrs by […]", "details": "NCTC 10441, 18 h", "outline": "as §1"}, "Staphylococcus aureus": {"tested_on": "Staphylococcus aureus", "assay": "Antibacterial activity against Staphylococcus aureus ATCC 25293 after 18 hrs by […]", "details": "ATCC 25923, 18 h, in the assay text read “ATCC 25923” for “ATCC 25293”", "outline": "as §1"}}}
{"molecule": "CC/C=C/[C@H]1C/C=C/C=C\\[C@H](O)C[C@@H](O)[C@@H](C)/C=C/C[C@@H](C)/C=C/C=C(C)/C=C/C(=O)O1", "note": "[CHAXALACTIN A]", "values": [{"measurement": "MIC", "setting": "Listeria monocytogenes", "result": 6.3, "unit": "µg/mL"}, {"measurement": "MIC", "setting": "Escherichia coli", "result": "> 20", "unit": "µg/mL"}, {"measurement": "MIC", "setting": "Bacillus subtilis", "result": 3.1, "unit": "µg/mL"}, {"measurement": "MIC", "setting": "Vibrio parahaemolyticus", "result": 12.5, "unit": "µg/mL"}, {"measurement": "MIC", "setting": "Staphylococcus aureus", "result": 0.4, "unit": "µg/mL"}]}
{"molecule": "CC/C=C/[C@H]1C/C=C/C=C\\[C@H](O)[C@@H](O)[C@@H](O)[C@@H](C)/C=C/C[C@@H](C)/C=C/C=C(C)/C=C/C(=O)O1", "note": "[CHAXALACTIN B]", "values": [{"measurement": "MIC", "setting": "Listeria monocytogenes", "result": 5, "unit": "µg/mL"}, {"measurement": "MIC", "setting": "Escherichia coli", "result": "> 20", "unit": "µg/mL"}, {"measurement": "MIC", "setting": "Bacillus subtilis", "result": 5, "unit": "µg/mL"}, {"measurement": "MIC", "setting": "Vibrio parahaemolyticus", "result": 20, "unit": "µg/mL"}, {"measurement": "MIC", "setting": "Staphylococcus aureus", "result": 0.2, "unit": "µg/mL"}]}
{"molecule": "CC/C=C/[C@H]1C/C=C/C=C\\[C@H](OC)[C@@H](O)[C@@H](O)[C@@H](C)/C=C/C[C@@H](C)/C=C/C=C(C)/C=C/C(=O)O1", "note": "[CHAXALACTIN C]", "values": [{"measurement": "MIC", "setting": "Listeria monocytogenes", "result": 6.3, "unit": "µg/mL"}, {"measurement": "MIC", "setting": "Escherichia coli", "result": "> 20", "unit": "µg/mL"}, {"measurement": "MIC", "setting": "Bacillus subtilis", "result": 6.3, "unit": "µg/mL"}, {"measurement": "MIC", "setting": "Vibrio parahaemolyticus", "result": 12.5, "unit": "µg/mL"}, {"measurement": "MIC", "setting": "Staphylococcus aureus", "result": 0.8, "unit": "µg/mL"}]}
